Data taken from ChEMBL document CHEMBL6092224, “The Discovery and Preclinical Profile of ALG-000184, a Prodrug of the Potent Hepatitis B Virus Capsid Assembly Modulator ALG-001075” (J Med Chem, 2024).
pIC50: −log10 of the molar value. Calls of active or inactive are those of the source. No cut-off for these calls is given here.

Key:
Cav1.2 = experiment: Inhibition of Cav1.2 (unknown origin) expressed in mammalian cells at 10 uM by automated patch-clamp method; type: toxicity, cell-based, Homo sapiens; settings: mammalian cells expressing Cav1.2
Outline: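 Currents of hERG, Nav1.5 or Cav1.2 channels expressed in mammalian cells recorded by automated patch clamp (QPatch 48) at room temperature.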

Mus musculus [1] = experiment: Effect on HBeAg level in C57BL/6 mouse infected with AAV-Hepatitis B virus at 15 mg/kg, po bid for 56 days followed by induction of compound washout period for 14 days; type: functional, organism-based; settings: time 70.0 day
Hepatitis B virus [2] = experiment: Antiviral activity against AAV-Hepatitis B virus infected in C57BL/6 mouse assessed as reduction in baseline HBV DNA production at 15 mg/kg, po bid measured after 56 days; type: functional; settings: time 56 day
[3] = Clearance in C57BL/6J mouse at 1 mg/kg, iv by LC-MS/MS analysis; type: ADME, organism-based; settings: in vivo
Outline: (§1)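 Single dose to fasted male C57BL6 mice, Sprague-Dawley rats, beagle dogs and cynomolgus monkeys, either IV at 1 mg/kg or PO as a solution at 5 mg/kg, in 80% PEG 400 in water. Plasma concentrations were measured by LC-MS/MS. PK parameters come from noncompartmental analysis using nominal doses and nominal sampling times.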

[4] = Half life in C57BL/6J mouse at 5 mg/kg, po by LC-MS/MS analysis; type: ADME, organism-based; settings: in vivo; outline: as §1
[5] = target: Nuclear receptor subfamily 1 group I member 2 (Homo sapiens, UniProt O75469); experiment: Induction of PXR (unknown origin)
Nuclear receptor subfamily 1 group I member 2, sequence (O75469 whole entry): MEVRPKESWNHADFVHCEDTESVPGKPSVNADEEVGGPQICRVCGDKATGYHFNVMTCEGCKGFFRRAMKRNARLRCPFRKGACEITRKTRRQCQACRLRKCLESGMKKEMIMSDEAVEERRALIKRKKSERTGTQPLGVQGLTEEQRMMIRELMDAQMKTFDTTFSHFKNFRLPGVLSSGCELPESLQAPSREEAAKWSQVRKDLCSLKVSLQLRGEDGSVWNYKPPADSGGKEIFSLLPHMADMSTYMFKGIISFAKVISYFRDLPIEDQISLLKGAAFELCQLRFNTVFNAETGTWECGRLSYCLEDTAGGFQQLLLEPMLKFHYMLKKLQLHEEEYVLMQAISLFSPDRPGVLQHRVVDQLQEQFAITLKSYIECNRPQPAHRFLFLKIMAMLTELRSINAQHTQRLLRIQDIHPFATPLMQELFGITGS

[6] = AUC (infinity) in Cynomolgous monkey at 1 mg/kg, iv by LC-MS/MS analysis; type: ADME, organism-based, Macaca fascicularis; settings: cynomolgus monkey, in vivo; outline: as §1
Mus musculus [7] = experiment: Effect on HBsAg level in C57BL/6 mouse infected with AAV-Hepatitis B virus at 15 to 50 mg/kg, po qd for 56 days followed by induction of compound washout period for 14 days; type: functional, organism-based; settings: dose 15-50 mg/kg, time 70.0 day
Cytochrome P450 3A4 = Cytochrome P450 3A4 (Homo sapiens, UniProt P08684); experiment: Induction of CYP3A4 (unknown origin) in human hepatocytes upto 30 uM; type: ADME, cell-based, Hepatocyte
Cytochrome P450 3A4, sequence (P08684 whole entry): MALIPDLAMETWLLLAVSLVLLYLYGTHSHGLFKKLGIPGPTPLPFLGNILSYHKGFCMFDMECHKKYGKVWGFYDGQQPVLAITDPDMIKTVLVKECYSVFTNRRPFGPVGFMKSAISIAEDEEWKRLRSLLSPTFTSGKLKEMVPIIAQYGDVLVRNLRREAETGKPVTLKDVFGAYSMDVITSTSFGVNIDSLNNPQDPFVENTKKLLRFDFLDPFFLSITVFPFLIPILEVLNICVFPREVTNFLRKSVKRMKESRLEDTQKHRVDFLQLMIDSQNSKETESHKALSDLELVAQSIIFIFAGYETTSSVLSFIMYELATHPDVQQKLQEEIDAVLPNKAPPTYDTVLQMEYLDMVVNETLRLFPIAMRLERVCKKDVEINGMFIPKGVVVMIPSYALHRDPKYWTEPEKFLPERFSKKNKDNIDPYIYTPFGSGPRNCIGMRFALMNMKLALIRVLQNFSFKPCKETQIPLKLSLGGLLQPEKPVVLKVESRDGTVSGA

[8] = Metabolic stability in Cynomolgous monkey hepatocytes assessed as half life at 1 uM incubated upto 180 mins; settings: cynomolgus monkey
[9] = Ratio of drug concentration in blood to plasma in rat at 5 uM incubated for 60 mins; type: ADME, cell-free
Outline: (§2)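 Compound at 5 μM in whole blood of each species, 37 ± 1 °C for 60 min; blood-to-plasma ratio and red blood cell partitioning determined.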

[10] = Ratio of drug concentration in blood to plasma in mouse at 5 uM incubated for 60 mins; type: ADME, cell-free; outline: as §2
[11] = target: Multidrug and toxin extrusion protein 1 (Homo sapiens, UniProt Q96FL8); experiment: Inhibition of MATE1 (unknown origin) transfected in HEK293 cells; type: cell-based
Multidrug and toxin extrusion protein 1, sequence (Q96FL8 whole entry): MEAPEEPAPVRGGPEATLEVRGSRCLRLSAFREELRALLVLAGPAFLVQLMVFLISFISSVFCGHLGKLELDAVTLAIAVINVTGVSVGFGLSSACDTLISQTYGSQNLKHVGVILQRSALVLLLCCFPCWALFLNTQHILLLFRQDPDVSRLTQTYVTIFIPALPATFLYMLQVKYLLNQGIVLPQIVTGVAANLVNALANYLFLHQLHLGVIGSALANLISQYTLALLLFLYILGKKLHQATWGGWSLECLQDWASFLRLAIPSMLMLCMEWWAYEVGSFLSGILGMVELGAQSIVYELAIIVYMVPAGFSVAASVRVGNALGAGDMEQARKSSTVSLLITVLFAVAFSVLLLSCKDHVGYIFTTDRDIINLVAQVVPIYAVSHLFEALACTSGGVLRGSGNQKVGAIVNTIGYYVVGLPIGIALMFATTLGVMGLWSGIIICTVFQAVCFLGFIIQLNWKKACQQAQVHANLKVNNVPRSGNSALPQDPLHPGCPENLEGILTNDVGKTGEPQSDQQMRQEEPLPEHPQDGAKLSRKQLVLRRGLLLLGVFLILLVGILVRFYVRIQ
Outline: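 HEK-293 cells transfected with the uptake transporter; uptake of known probe substrates measured with test compound at eight concentrations (0.0229–50.0 μM or 0.0457–100 μM); inhibition at each concentration used to calculate IC50.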

[12] = Half life in Sprague-Dawley rat at 1 mg/kg, iv by LC-MS/MS analysis; type: ADME, organism-based; settings: in vivo; outline: as §1
[13] = Volume of distribution at steady state in Sprague-Dawley rat at 1 mg/kg, iv by LC-MS/MS analysis; type: ADME, organism-based; settings: in vivo, read-out: Vdss
Outline: (§3)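 Fasted males (C57BL6 mice, Sprague−Dawley rats, beagle dogs, cynomolgus monkeys) given a single IV dose of 1 mg/kg in 80% PEG 400 in water. Plasma concentrations measured by LC-MS/MS. Vss derived by noncompartmental analysis using nominal dose and nominal sampling times.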

[14] = Half life in Sprague-Dawley rat at 5 mg/kg, po by LC-MS/MS analysis; type: ADME, organism-based; settings: in vivo; outline: as §1
Hepatitis B virus [15] = experiment: Antiviral activity against AAV-Hepatitis B virus infected in C57BL/6 mouse assessed as reduction in baseline HBV DNA production at 15 mg/kg, po bid for 56 days followed by induction of compound washout period measured after 7 days; type: functional; settings: time 63 day
[16] = Cmax in C57BL/6J mouse at 5 mg/kg, po by LC-MS/MS analysis; type: ADME, organism-based; settings: in vivo; outline: as §1
[17] = AUC (infinity) in Sprague-Dawley rat at 1 mg/kg, iv by LC-MS/MS analysis; type: ADME, organism-based; settings: in vivo; outline: as §1
[18] = Plasma protein binding in human at 1 uM incubated for 4 to 24 hrs by equilibrium dialysis method; type: ADME, cell-free; settings: time 4-24 hrs, read-out: PPB (converted)
Outline: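 Rapid equilibrium dialysis in mouse, rat, dog, monkey or human plasma for 4 or 24 h; test concentrations 1, […].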

[19] = Volume of distribution at steady state in Beagle dog at 1 mg/kg, iv by LC-MS/MS analysis; type: ADME, organism-based, Canis lupus familiaris; settings: in vivo, read-out: Vdss; outline: as §3
Cytochrome P450 2B6 = target: T1, Cytochrome P450 2B6 (Homo sapiens, UniProt P20813); experiment: Induction of CYP2B6 (unknown origin) in human hepatocytes upto 30 uM; type: ADME, cell-based, Hepatocyte
T1 sequence (P20813 whole entry): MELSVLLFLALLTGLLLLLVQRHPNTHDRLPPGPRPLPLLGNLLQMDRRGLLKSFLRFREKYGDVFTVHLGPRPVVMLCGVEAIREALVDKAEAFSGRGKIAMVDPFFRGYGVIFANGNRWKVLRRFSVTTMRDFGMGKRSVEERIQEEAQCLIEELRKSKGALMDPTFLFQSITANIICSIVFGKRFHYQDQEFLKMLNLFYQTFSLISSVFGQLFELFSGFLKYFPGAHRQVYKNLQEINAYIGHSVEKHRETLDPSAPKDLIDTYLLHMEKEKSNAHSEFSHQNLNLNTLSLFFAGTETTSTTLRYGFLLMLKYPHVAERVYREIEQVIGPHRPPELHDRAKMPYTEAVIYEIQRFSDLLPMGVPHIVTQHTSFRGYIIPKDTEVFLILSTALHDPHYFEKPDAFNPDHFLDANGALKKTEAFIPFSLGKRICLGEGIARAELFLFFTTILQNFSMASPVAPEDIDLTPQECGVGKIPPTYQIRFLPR

[20] = Oral bioavailability in Cynomolgous monkey at 5 mg/kg by LC-MS/MS analysis; type: ADME, organism-based, Macaca fascicularis; settings: cynomolgus monkey, in vivo
Outline: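 Fasted male C57BL6 mice, Sprague–Dawley rats, beagle dogs, cynomolgus monkeys; single IV dose 1 mg/kg or PO solution 5 mg/kg in 80% PEG 400 in water; plasma concentrations measured, noncompartmental analysis with nominal doses and times; F from PO vs IV AUC.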

[21] = Cytotoxicity against human HepG2.117 cells assessed as cell viability upto 50 uM; type: toxicity, cell-based; settings: hepg2.117, 50 µM
[22] = Prodrug conversion in Sprague-Dawley rat assessed as formation of N-(3-cyano-4-fluorophenyl)-4-(2-((3-ethynyloxetan-3-yl)amino)-2-oxoacetyl)-1,3,5-trimethyl-1H-pyrrole-2-carboxamide metabolite at 37.8 mg/kg, po measured for 24 hrs; type: ADME, organism-based; settings: in vivo
Outline: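 Single oral prodrug dose at molar equivalent of 30 mg/kg (rats) or […] of parent in 95% PEG 400/5% copovidone; whole blood collected into 4 volumes 75% MeOH/25% acetonitrile, centrifuged, parent quantified by LC-MS/MS; noncompartmental PK analysis.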

C#CC1(NC(=O)C(=O)c2c(C)c(C(=O)Nc3ccc(F)c(C#N)c3)n(C)c2C)COC1
pIC50 (Cav1.2): < 5.00
Activity (Mus musculus [1]): inactive
Activity (Hepatitis B virus [2]): -1.47 log10IU/ml
clearance [3]: 12 mL/min/kg
half-life [4]: 1.55 h
Activity [5]: Not_active
AUC(0-inf) [6]: 2240 ng·h/mL
Activity (Mus musculus [7]): inactive
Activity (Cytochrome P450 3A4): Not_active
half-life at 1 µM [8]: > 6 h
blood plasma ratio at 1 h, 5 µM [9]: 0.72
blood plasma ratio at 1 h, 5 µM [10]: 0.83
pIC50 [11]: < 4.93
half-life [12]: 1.64 h
Vd [13]: 0.5 L/kg
half-life [14]: 2.17 h
Activity (Hepatitis B virus [15]): -2.16 log10IU/ml
Cmax [16]: 2290 ng/mL
AUC(0-inf) [17]: 2780 ng·h/mL
fraction unbound at 1 µM [18]: 0.191
Vd [19]: 1.03 L/kg
Activity (Cytochrome P450 2B6): Not_active
bioavailability [20]: 19.6%
Activity [21]: Non-toxic

C#CC1(N(COP(=O)([O-])[O-])C(=O)C(=O)c2c(C)c(C(=O)Nc3ccc(F)c(C#N)c3)n(C)c2C)COC1.[Na+].[Na+]
Drug metabolism [22]: metabolite_detected
